Data as given in ChEMBL document CHEMBL4354866, “TREK Channel Family Activator with a Well-Defined Structure-Activation Relationship for Pain and Neurogenic Inflammation” (J Med Chem, 2020).
Changes are numbered by the printed parent chain. Activity calls are given as the source filed them. The calls are words filed in the database; no cut-off is given here.

Columns and labels:
[1] = system: T1, Potassium channel subfamily K member 2 (Homo sapiens), O95069 [F160A]; test: Activation of recombinant human TREK1 F160A mutant expressed in HEK293T cells assessed as increase in K+ current amplitude by whole cell voltage clamp electrophysiological analysis; assay type: cell-based
T1 sequence (whole entry): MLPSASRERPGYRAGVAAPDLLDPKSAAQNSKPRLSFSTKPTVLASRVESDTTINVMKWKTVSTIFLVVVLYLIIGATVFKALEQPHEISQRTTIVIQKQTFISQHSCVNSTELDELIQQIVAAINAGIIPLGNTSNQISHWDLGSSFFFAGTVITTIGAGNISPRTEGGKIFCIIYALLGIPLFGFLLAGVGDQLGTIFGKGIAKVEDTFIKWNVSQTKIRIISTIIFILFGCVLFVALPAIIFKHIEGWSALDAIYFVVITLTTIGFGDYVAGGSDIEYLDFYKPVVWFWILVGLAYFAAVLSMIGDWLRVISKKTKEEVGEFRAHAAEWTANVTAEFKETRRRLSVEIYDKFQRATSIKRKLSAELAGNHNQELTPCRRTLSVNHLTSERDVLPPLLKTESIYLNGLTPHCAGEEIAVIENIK
Method in brief: (§1)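 Transiently transfected HEK-293T cells, whole-cell voltage clamp. Held at -60 mV, 500-ms ramp -120 to +60 mV. Pipette (mM) 140 KCl, 5 EGTA, 10 HEPES, pH 7.4; external 145 NaCl, 4 KCl, pH 7.3. Compound diluted from 10 mM DMSO stock and applied extracellularly. Current increase over control fitted to concentration–response curves for EC50.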

Mus musculus [2] = test: (§2) Analgesic activity in cerulein-induced mouse model of acute pancreatitis assessed as reduction in pancreatic edema at 10 mg/kg, ip administered at 2 hrs interval for 10 hrs starting from post-first cerulein challenge and measured 12 hrs post-first cerulein challenge by H and E staining based histopathological analysis; assay type: functional, organism-based
Method in brief: (§3)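 Cerulein pancreatitis: 7 hourly i.p. injections of 50 µg/kg; 10 mg/kg compound i.p. at 2, 4, 6, 8 and 10 h. Mice killed at 12 h and pancreas harvested for MPO activity and H&E histology. Ten random fields per slide scored blind by two observers for edema, inflammatory infiltration and acinar necrosis; n = 6.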

Mus musculus [3] = test: as §2, with “necrosis” for “edema”; assay type: functional, organism-based; method in brief: as §3
[4] = target: T2, Potassium channel subfamily K member 2 (Homo sapiens) (UniProt O95069); test: Activation of recombinant human TREK1 expressed in HEK293T cells assessed as change in single channel conductance by inside-out patch electrophysiological analysis; assay type: cell-based
T2 sequence (whole entry): T1 sequence (whole entry) with A160F
Method in brief: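 Inside-out patches from HEK-293T cells expressing human TREK-1 (pEGFP-N1), 10 μM compound. Conductance taken as first open-state amplitude over voltage at -60 or +60 mV.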

[5] = target: T3, Potassium channel subfamily K member 2 (Rattus norvegicus) (UniProt Q920B6); test: Activation of TREK in depolarized Sprague-Dawley rat DRG neurons assessed as resting membrane potential at 10 uM by whole cell […] electrophysiological analysis
T3 sequence (whole entry): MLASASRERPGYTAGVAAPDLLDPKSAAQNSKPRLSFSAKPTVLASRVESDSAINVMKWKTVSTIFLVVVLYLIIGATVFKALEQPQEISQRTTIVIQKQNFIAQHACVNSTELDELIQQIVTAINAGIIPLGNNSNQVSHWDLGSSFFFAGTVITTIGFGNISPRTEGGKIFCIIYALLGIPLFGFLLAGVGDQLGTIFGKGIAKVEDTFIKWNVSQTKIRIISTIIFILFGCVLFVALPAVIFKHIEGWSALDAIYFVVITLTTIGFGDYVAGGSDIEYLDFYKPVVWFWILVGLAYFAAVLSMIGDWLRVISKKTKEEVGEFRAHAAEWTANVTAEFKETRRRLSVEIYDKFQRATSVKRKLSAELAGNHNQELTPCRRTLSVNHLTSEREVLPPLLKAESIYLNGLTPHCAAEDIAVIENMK
Method in brief: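 Dissociated rat DRG neurons in current clamp, held at 0 pA. Resting membrane potential recorded before and during 10 μM compound; n = 18 cells from 4 rats; paired t test.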

[6] = target: T2, Potassium channel subfamily K member 2 (Homo sapiens); test: Activation of recombinant human TREK1 expressed in HEK293T cells assessed as increase in probability of open channel by outside-out patch electrophysiological analysis; assay type: cell-based
Method in brief: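 Outside-out patches from HEK-293T cells transfected with human TREK-1 (pEGFP-N1). Pipettes 7–15 MΩ. Open probability measured at -60 and +60 mV. Conductance taken as first open-state current amplitude divided by voltage at ±60 mV.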

[7] = target: T3, Potassium channel subfamily K member 2 (Rattus norvegicus); test: Activation of TREK in depolarized Sprague-Dawley rat DRG neurons assessed as increase in K+ current amplitude at 10 uM by whole cell voltage clamp electrophysiological analysis relative to control
[8] = target: T4, Potassium channel subfamily K member 4 (Homo sapiens, UniProt Q9NYG8); test: Activation of recombinant human TRAAK expressed in HEK293T cells assessed as increase in K+ current amplitude by whole cell voltage clamp electrophysiological analysis; assay type: cell-based; method in brief: as §1
T4 sequence (Q9NYG8 whole entry): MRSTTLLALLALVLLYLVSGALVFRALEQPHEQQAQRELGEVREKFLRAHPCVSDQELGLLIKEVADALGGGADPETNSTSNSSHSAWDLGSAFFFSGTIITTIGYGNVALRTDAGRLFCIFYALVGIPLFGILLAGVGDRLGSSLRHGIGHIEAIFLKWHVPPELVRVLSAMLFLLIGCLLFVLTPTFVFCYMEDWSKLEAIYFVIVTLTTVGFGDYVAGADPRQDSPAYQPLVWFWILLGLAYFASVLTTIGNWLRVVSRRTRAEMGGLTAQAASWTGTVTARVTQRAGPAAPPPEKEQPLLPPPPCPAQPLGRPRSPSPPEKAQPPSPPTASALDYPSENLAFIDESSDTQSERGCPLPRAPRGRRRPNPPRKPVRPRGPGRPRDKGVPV

[9] = Drug uptake in BALB/c mouse plasma at 5 mg/kg, ip administered as single dose by LC-MS/MS analysis; assay type: ADME, organism-based; conditions: in vivo
Method in brief: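 BALB/c mice (n = 6) given a single 5 mg/kg i.p. dose as a 0.5 mg/ml solution in 5% DMSO/5% Tween 80/90% saline. Plasma sampled at 0.083–8 h. Concentrations measured by LC-MS/MS against spiked standard curves; AUC, Tmax, Cmax and T1/2 calculated by non-compartmental analysis of mean concentrations.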

With Cc1ccc2nc(-c3ccc(NC(=O)[C@@H]4CC[C@H](C(=O)O)C4)cc3)sc2c1 the Activity [1] was “inactive”, the Activity (Mus musculus [2]) was “Active” and the Activity (Mus musculus [3]) was “Active”. For the same compound, the Activity [4] was “inactive”, the Activity [5] was 1.12 mV and the Activity [6] was “Active”. For the same compound, the Activity [7] was 24%, the EC50 [8] was 15.3 µM and the Drug uptake [9] was “Active”.
